Cneo AK release: Cryptococcus neoformans cell lysis inducers, primary screen, AK release luminescence, single concentration | 0.2% of 360,000 active | C. neoformans lysis, adenylate kinase release luminescence, 4 h; normalised: neutral wells 0, clomiphene wells 100 | lysis activity, % at 15 µM;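 active = mean lysis activity across replicates of at least 80%, whatever share of replicates individually reach that level; inactive = mean lysis activity below 80%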
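Assay system: C. neoformans cells. Amount: yeast cell density of 5 × 10^6 cells/mL. Technique: AK luminescence. Buffer or medium: YPD. Times: static 4 h at 37 °C with compound, 1 h detection. Dosing: single-point compound dose. Read-out: lysis from increased AK signal.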
C2C12 statin: suppressors of statin myotoxicity in C2C12 myotubes, primary screen, cell-based, single point, plate reader. C2C12 myotubes + simvastatin, ATP luminescence, 48 h; scaled: DMSO 0, geranylgeraniol control 100. rescue of ATP level, % at 7.49 µM. 0.78% of 330,000 active. AID 602340, 2012;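 active = mean ATP rescue above about 67%, or every replicate alone reaching that limit, limit read from the data, passing the limit was not always enough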;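 also: myotubes were challenged with 10 µM simvastatin during compound exposure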
Xi reactivation: activators of inactive X chromosome reactivation, primary screen, imaging, XiGFP fibroblasts, GFP high-content imaging, set 2; XiGFP mouse fibroblasts, % GFP-positive cells imaging, 3 d; cells co-treated with 5-aza-dC sensitizer; scaled so ellipticine positive control = 100%; activation, % at 7.58 µM; 0.055% of 360,000 active;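 active = mean normalized replicate activation at least 10% and every replicate at or above 10%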;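 also: 0% = median of on-plate neutral control wells and 100% = ellipticine 6 µM median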
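System: SV40-immortalized XiGFP fibroblast cells, line 68-5-11 / Incubation: 3-day compound exposure, then 15 min fixation at room temperature / Compound: single concentration per compound, delivered by pin transfer / Buffer or medium: DMEM plus 5-aza-dC sensitizer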
DENV2 CPE: inhibitors of DENV2 cytopathic effect, primary screen, cell-based, plate reader, single concentration. DENV2-infected cells, cytopathic effect rescue. CPE inhibition, % at 9.99 µM. 1.7% of 350,000 active. AID 651640, 2012; in the data active = CPE inhibition above about 20%, passing the limit was not always enough; tested in BHK-21 cells;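 also: 0% = median of neutral control wells and 100% = median of positive control wells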
* marks the source's active call; other numbers are inactive results; ! = repeats disagree. The list is not random: actives were taken first. Their share in the collection is about 2.1%.

For O=c1c2sc3nc(N4CCOCC4)c4c(c3c2ncn1-c1ccccc1)CCCC4 the results were Cneo AK release 5, C2C12 statin -11, Xi reactivation 0 and DENV2 CPE 1.
`CCCNC(=O)C[C@H]1C[C@H]2c3cc(NS(C)(=O)=O)ccc3O[C@H]2[C@H](CO)O1` gave Cneo AK release 16, C2C12 statin -5, Xi reactivation 0 and DENV2 CPE -2.
For COc1ccc(C#Cc2ccc3c(c2)[C@H]2[C@H](CCN2C(=O)CC2CC2)[C@@H](CO)N3)cc1 the results were Cneo AK release 4, C2C12 statin 9, Xi reactivation 0 and DENV2 CPE 4.
`NC(=O)c1cc(C(=O)c2ccc(Cl)cc2Cl)c[nH]1` gave C2C12 statin -1, Xi reactivation 0 and DENV2 CPE 33*.
`COc1ccc(CNC(=O)CN(C(=O)c2csnn2)c2cccc3c2CCCC3)cc1` gave Cneo AK release 0, C2C12 statin 73*, Xi reactivation 0 and DENV2 CPE -3.
`O=C(CC12CC3CC(CC(C3)C1)C2)N1CCOCC1` gave Cneo AK release 1 and C2C12 statin 115*.
For CC(O)Cc1cn([C@@H](CCCCN)C(=O)N2CCNCC2)nn1 (stereo partly specified) the results were Cneo AK release 2, C2C12 statin 2, Xi reactivation 0 and DENV2 CPE 25*.
For Cc1ccc(C)c(NC(=O)CSc2nnc(C3CCCCC3)o2)c1 the results were Cneo AK release -7, C2C12 statin 71*, Xi reactivation 0 and DENV2 CPE 7.
Screening COc1ccc2c3c(n(C)c2c1)[C@H](CO)N(Cc1ccncc1)CC31CN(C(=O)C2CCCC2)C1 returned Xi reactivation 0 and DENV2 CPE -11.
Screening CO[C@H]1CN(C)C(=O)c2ccc(NC(=O)c3ccccc3)cc2OC[C@@H](C)N(C(=O)CN(C)C)C[C@@H]1C returned Cneo AK release -1, C2C12 statin -9, Xi reactivation 1 and DENV2 CPE 28*.
For O=C(Nc1ccc(F)cc1)N1C[C@H]2[C@@H](c3ccccc31)[C@@H](CO)N2Cc1ccccc1 the results were Cneo AK release -1, C2C12 statin 4, Xi reactivation 0 and DENV2 CPE 12.
Screening COCC(=O)N1[C@H](C#N)[C@H](c2ccccc2C2=CCCCC2)[C@H]1CO returned Xi reactivation 0 and DENV2 CPE -2.
C/C(=N/Nc1nc(-c2ccc(Cl)cc2)cs1)c1cccs1 was read as Cneo AK release 0 and C2C12 statin 144*.
Screening Cc1cccnc1-n1c(CCN2C(=O)c3ccccc3C2=O)nc2ccccc2c1=O returned Cneo AK release 1 and C2C12 statin 72*.
COc1ccc(NC(=O)Nc2ccc3c(c2)CC(=O)N([C@H](C)CO)C[C@@H](C)[C@H](CN(C)Cc2ccc(C(=O)Nc4ccccc4N)cc2)O3)cc1 was read as Xi reactivation 0 and DENV2 CPE 55*.
Screening CCCNC(=O)N1C[C@@H]2[C@H](c3ccccc31)[C@H](CO)N2Cc1ccc(OC)cc1 returned Cneo AK release 101*, C2C12 statin -10, Xi reactivation 0 and DENV2 CPE 3.
`C[C@@H]1CN([C@H](C)CO)C(=O)Cc2cc(NS(=O)(=O)c3ccc(Cl)cc3)ccc2O[C@H]1CN(C)Cc1ccc(C(=O)Nc2ccccc2N)cc1` gave Xi reactivation 0 and DENV2 CPE 71*.
`CCN(CCN(C)C)C(=O)Cn1ncc2c1-c1cc(C)ccc1OC2` gave Cneo AK release -1, C2C12 statin -5, Xi reactivation 0 and DENV2 CPE -7.
For Oc1ccccc1-c1cc(-c2ccccc2)no1 the results were Cneo AK release -5 and C2C12 statin 94*.
CO[C@H]1CN(C)C(=O)c2cc(NC(=O)C3CCOCC3)ccc2OC[C@H](C)N(Cc2cccnc2)C[C@H]1C was read as Cneo AK release 1, C2C12 statin -13 and Xi reactivation 0.
Cc1ccc(-n2ncc3c(=O)[nH]c(SCC(=O)N4CCCC4)nc32)cc1C was read as Cneo AK release 1, C2C12 statin 3, Xi reactivation 0 and DENV2 CPE 63*.
Screening C[C@H](CO)N1C[C@H](C)[C@@H](CN(C)C(=O)Nc2cccc3ccccc23)Oc2ccc(NS(=O)(=O)c3ccccc3)cc2C1=O returned Cneo AK release -6, C2C12 statin 16, Xi reactivation 0 and DENV2 CPE 0.
`CN(C(=O)c1ccc(Br)o1)C1CCCCC1` gave Cneo AK release 0, C2C12 statin -10, Xi reactivation 0 and DENV2 CPE 61*.
Screening C[C@@H]1CN([C@@H](C)CO)C(=O)c2cccc(NC(=O)Nc3ccc(F)cc3)c2O[C@@H]1CN(C)S(=O)(=O)c1cn(C)cn1 returned C2C12 statin 12 and Xi reactivation 0.
C[C@@H]1CN([C@@H](C)CO)C(=O)Cc2cc(NC(=O)Cc3cn(C)c4ccccc34)ccc2O[C@H]1CN(C)CC1CCCCC1 was read as Cneo AK release 57, C2C12 statin 21, Xi reactivation -1 and DENV2 CPE -2.
Cc1ccc(C)c(S(=O)(=O)NCC(=O)N2CCCC2)c1 was read as Cneo AK release -1, C2C12 statin 0, Xi reactivation 0 and DENV2 CPE 0.
`CCCNC(=O)N1[C@@H]2CNC[C@H]1C2c1ccc(-c2ccc(C#N)cc2)cc1` (stereo partly specified) gave Xi reactivation 0 and DENV2 CPE 18.
`CCOC(=O)c1[nH]c2ccc(OC)cc2c1NC(=O)OC` gave Cneo AK release 3 and C2C12 statin -3.
For C[C@H]1CN([C@@H](C)CO)C(=O)Cc2cc(NC(=O)Nc3ccc(F)cc3)ccc2O[C@@H]1CN(C)S(=O)(=O)c1cccs1 the results were Cneo AK release 0, C2C12 statin -33, Xi reactivation 0 and DENV2 CPE -3.
Screening O=C(CCn1c(SCC(=O)NCc2ccco2)nc2ccccc2c1=O)NCCc1ccccc1 returned Cneo AK release -1 and C2C12 statin 102*.
COc1cc(C(=O)Nc2nnc(-c3sccc3C)s2)cc(OC)c1OC was read as Cneo AK release -3 and C2C12 statin 98*.

Assay outcomes deposited in PubChem BioAssay by Broad Institute.
